Consider one compound from ChEMBL document CHEMBL3779767, “Identification of potent and selective MTH1 inhibitors” (Bioorg Med Chem Lett, 2016).

Data set [1] concerns the target Activin receptor type-1B (Homo sapiens) (UniProt P36896). Description: Inhibition of partial length human ACVR1B expressed in bacterial system at 1 uM. The method, boiled down:
(§1)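 Single-point screen within a 97-kinase profiling panel, with the test compound at 1 µM.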

The target of data set [2] is Aurora kinase B (Homo sapiens) (UniProt Q96GD4). Description: Inhibition of partial length human Aurora B expressed in mammalian system at 1 uM. The method, boiled down:
as §1

The target of data set [3] is Cyclin-dependent kinase 9 (Homo sapiens) (UniProt P50750). The data set is described as follows: Inhibition of partial length human CDK9 expressed in bacterial system at 1 uM. In outline: as §1
In data set [4] the target is Serine/threonine-protein kinase Chk1 (Homo sapiens) (UniProt O14757). The data set is described as follows: Inhibition of partial length human CHEK1 expressed in bacterial system at 1 uM. The method, boiled down:
as §1

Data set [5] concerns the target Dual specificity tyrosine-phosphorylation-regulated kinase 1B (Homo sapiens) (UniProt Q9Y463). Description: Inhibition of partial length human DYRK1B expressed in bacterial system at 1 uM. In outline:
as §1

For data set [6], the target named is Fibroblast growth factor receptor 3 (Homo sapiens) (UniProt P22607). The data set is described as follows: Inhibition of partial length human FGFR3 expressed in bacterial system at 1 uM. The method, boiled down:
as §1

The target in data set [7] is Glycogen synthase kinase-3 beta (Homo sapiens) (UniProt P49841). Description: Inhibition of partial length human GSK3beta expressed in mammalian system at 1 uM. The method, boiled down: as §1
For data set [8], the target named is Mitogen-activated protein kinase kinase kinase 4 (Homo sapiens) (UniProt Q9Y6R4). Description: Inhibition of partial length human MAP3K4 expressed in bacterial system at 1 uM. The method, boiled down:
as §1

Data set [9] deals with Serine/threonine-protein kinase PAK 1 (Homo sapiens) (UniProt Q13153). Description: Inhibition of partial length human PAK1 expressed in bacterial system at 1 uM. The method, boiled down:
(§2)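 Single-concentration screen across a panel of 97 kinases, with the test compound at 1 uM.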

For data set [10], the target named is Serine/threonine-protein kinase PLK3 (Homo sapiens) (UniProt Q9H4B4). The data set is described as follows: Inhibition of partial length human PLK3 expressed in mammalian system at 1 uM. In outline:
as §2

A short description of data set [11]: Cytotoxicity against human 293T cells assessed as change in phenotypic response measured after prolonged treatment. Format: cell-based. The note with it: hek-293t.
Data set [12] can be described thus: Cytotoxicity against human 293T cells assessed as change in phenotypic response up to 50 uM. The note with it: hek-293t. It counts as cell-based.
A further data set has as its system NCI-H358. Description: Antiproliferative activity against human NCI-H358 cells assessed as change in phenotypic response up to 50 uM. It counts as functional, cell-based.

Each structure is given as a SMILES string. The source made the active and inactive calls. No cut-off for these calls is given here.

Chain of Fibroblast growth factor receptor 3 (Homo sapiens) (P22607 23-806 limits assumed): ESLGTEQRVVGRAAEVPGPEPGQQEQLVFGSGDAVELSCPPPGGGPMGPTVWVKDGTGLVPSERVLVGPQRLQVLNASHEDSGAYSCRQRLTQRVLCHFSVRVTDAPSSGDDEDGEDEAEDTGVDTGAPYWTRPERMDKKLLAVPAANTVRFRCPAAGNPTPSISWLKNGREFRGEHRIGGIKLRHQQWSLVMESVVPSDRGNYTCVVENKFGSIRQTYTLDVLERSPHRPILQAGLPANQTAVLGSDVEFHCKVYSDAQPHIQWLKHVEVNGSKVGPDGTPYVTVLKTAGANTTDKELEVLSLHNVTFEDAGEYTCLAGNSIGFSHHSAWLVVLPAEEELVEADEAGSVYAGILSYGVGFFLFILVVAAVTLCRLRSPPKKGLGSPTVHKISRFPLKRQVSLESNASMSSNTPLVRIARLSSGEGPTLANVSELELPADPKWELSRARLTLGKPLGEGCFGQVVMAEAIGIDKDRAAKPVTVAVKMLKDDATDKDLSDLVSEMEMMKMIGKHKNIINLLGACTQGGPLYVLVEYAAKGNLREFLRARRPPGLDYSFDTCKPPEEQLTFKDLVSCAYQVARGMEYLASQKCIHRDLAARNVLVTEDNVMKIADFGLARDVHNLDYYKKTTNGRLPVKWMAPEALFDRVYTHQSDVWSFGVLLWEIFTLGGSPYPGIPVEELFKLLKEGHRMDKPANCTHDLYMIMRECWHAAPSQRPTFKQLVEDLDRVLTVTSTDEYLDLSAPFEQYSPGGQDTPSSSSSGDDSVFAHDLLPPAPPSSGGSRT
Chain of Aurora kinase B (Homo sapiens) (Q96GD4 whole entry): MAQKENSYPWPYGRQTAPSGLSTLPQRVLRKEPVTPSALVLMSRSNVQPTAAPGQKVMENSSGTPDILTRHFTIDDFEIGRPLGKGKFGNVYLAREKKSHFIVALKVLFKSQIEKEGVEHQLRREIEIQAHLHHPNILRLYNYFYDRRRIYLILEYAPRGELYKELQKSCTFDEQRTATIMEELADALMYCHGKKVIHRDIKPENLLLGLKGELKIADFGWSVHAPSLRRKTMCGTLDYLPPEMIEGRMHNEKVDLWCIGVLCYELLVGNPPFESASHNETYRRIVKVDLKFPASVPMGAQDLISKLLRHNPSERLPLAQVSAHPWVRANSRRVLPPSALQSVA
Chain of Dual specificity tyrosine-phosphorylation-regulated kinase 1B (Homo sapiens) (Q9Y463 whole entry, looked up): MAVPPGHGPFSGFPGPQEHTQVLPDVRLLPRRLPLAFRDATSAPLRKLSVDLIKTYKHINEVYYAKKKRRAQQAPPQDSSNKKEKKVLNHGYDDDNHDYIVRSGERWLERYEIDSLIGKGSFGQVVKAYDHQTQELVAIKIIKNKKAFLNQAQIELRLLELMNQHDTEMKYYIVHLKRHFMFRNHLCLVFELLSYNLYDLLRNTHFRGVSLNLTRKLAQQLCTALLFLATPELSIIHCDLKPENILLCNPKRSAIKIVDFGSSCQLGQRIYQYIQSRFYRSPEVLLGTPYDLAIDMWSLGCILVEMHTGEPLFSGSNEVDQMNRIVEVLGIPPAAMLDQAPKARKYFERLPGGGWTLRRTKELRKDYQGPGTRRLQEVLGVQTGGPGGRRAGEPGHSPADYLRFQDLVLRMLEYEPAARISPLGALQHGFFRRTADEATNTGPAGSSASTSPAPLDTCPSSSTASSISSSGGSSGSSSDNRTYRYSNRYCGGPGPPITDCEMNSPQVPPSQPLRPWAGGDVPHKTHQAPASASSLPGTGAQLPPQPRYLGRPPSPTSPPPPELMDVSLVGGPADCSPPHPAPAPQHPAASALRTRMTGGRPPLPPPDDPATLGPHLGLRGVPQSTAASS
Chain of Mitogen-activated protein kinase kinase kinase 4 (Homo sapiens) (Q9Y6R4 whole entry): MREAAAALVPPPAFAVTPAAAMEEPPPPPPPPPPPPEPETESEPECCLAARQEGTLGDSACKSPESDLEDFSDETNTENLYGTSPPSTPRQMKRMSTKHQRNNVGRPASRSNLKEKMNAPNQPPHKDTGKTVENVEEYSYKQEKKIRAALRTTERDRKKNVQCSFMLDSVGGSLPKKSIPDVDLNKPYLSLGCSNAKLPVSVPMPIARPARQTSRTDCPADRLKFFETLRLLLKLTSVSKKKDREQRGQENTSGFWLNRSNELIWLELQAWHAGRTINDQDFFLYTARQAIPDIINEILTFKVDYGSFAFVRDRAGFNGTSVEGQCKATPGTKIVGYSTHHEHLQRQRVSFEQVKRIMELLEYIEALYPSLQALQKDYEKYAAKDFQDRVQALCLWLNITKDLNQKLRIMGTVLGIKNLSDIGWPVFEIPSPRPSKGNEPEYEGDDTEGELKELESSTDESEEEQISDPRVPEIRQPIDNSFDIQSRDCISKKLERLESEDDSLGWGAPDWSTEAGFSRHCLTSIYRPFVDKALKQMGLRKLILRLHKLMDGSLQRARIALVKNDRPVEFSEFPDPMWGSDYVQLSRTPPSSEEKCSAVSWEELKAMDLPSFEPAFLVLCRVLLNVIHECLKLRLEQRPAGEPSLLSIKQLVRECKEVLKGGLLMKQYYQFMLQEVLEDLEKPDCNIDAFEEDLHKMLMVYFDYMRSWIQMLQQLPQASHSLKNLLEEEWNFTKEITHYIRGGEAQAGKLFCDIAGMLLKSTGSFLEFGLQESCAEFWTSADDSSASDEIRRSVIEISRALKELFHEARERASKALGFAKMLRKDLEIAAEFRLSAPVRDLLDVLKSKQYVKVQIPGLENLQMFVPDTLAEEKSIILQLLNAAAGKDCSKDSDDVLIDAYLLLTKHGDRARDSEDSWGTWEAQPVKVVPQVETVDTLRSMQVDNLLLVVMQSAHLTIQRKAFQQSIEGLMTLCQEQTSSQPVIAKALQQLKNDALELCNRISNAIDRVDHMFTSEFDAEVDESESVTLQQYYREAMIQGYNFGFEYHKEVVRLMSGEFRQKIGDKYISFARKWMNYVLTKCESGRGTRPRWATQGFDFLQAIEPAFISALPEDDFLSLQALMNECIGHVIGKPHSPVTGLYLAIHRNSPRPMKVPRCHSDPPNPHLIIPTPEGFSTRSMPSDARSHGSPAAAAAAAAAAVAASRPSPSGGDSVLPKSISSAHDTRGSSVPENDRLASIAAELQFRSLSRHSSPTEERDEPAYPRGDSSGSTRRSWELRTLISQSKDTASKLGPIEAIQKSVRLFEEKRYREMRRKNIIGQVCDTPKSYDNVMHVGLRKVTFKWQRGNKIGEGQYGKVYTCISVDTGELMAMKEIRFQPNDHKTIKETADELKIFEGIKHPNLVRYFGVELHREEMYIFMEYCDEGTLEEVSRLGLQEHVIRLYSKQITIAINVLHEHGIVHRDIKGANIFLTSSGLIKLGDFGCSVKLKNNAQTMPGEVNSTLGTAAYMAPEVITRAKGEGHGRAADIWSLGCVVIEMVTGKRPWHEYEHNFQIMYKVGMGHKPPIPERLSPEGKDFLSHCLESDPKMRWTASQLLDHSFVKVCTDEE
Chain of Serine/threonine-protein kinase PLK3 (Homo sapiens) (Q9H4B4 whole entry, looked up): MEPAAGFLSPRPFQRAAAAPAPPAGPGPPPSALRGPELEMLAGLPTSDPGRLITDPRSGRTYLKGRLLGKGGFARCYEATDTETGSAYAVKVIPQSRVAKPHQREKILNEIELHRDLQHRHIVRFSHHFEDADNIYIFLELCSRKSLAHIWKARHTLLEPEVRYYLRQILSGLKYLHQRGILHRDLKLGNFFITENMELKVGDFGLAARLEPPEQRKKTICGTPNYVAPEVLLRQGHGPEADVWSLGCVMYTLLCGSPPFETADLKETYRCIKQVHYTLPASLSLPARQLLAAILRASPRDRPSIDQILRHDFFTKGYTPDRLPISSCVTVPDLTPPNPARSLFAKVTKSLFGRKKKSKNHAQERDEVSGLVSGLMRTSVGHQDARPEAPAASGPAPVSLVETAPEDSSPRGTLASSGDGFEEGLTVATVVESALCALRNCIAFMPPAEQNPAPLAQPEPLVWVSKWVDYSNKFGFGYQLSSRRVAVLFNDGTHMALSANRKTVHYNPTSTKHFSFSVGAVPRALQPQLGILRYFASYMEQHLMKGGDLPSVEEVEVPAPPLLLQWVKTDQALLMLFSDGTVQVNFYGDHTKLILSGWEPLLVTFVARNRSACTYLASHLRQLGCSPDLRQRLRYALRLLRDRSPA
Chain of Glycogen synthase kinase-3 beta (Homo sapiens) (P49841 whole entry, looked up): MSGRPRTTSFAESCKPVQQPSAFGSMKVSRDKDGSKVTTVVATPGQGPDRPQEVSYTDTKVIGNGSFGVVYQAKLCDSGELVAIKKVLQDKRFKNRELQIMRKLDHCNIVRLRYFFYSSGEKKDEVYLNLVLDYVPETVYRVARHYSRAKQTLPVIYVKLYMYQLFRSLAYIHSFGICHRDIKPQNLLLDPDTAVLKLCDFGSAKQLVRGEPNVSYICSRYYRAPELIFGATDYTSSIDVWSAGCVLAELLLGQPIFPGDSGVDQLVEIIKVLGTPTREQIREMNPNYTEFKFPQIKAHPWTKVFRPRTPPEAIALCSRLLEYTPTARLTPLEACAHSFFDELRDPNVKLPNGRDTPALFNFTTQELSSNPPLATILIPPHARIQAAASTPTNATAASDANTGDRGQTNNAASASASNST
Chain of Cyclin-dependent kinase 9 (Homo sapiens) (P50750 whole entry): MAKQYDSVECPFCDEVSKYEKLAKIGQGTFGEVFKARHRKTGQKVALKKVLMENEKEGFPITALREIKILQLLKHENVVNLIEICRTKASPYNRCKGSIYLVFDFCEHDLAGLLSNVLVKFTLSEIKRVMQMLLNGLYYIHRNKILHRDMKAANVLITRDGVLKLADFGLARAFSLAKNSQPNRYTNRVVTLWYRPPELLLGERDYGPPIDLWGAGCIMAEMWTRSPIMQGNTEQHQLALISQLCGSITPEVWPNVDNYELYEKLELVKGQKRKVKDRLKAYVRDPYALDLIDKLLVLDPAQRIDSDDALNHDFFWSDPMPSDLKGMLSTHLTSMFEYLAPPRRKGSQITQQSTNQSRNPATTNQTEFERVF

As for `Cc1cnc(N)nc1OCC(C)(C)CO`, the inhibition result in data set [1], in data set [2], in data set [3], in [4], in data set [5] and in [6] was “inactive” each time. Further, the inhibition result in [7], in data set [8], in data set [9] and in [10] was “inactive” each time. Moreover, the Activity result in data set [11] and in [12] was “Non-toxic” in each case. Further, the result with NCI-H358 was inactive.
